Experimental data gathered from unrelated publications.
Each line is one published result; the experiments were not run side by side.
Target: Vascular endothelial growth factor receptor 2 (KDR, Homo sapiens, UniProt P35968)
Read-out: enzyme activity
Action: inhibitor

COc1ccc(C=NNC(=O)c2sc(Nc3ccccc3)c(C(=O)Nc3ccc(OC)cc3)c2NC(C)=O)cc1
remaining activity (0.1 µM): 79.4%

CC(C)(C)c1nc(-c2cccc(NS(=O)(=O)c3c(F)cccc3F)c2F)c(-c2ccnc(N)n2)s1
remaining activity (radiometric; 1 µM): 82%

CCCOc1ccc(OC)c(F)c1C(=O)c1ccc(C(=O)N[C@@H]2CNC[C@H]2NC(=O)c2ccc3[nH]ncc3c2)cc1
remaining activity (10 µM): 74%

COc1cc(Cl)c(C(=O)N[C@@H](CN[C@H]2CC[C@@H](N)CC2)Cc2ccc(C#N)cc2)cc1-c1ccc(CN[C@H](C)c2ccc(C)cc2)o1
remaining activity (1 µM): 82%

O=C(Nc1cnn(-c2csc(C(=O)NC3COC3)c2)c1)Nc1c(F)cccc1Cl
remaining activity (5 µM): 88.3%

CC(C)(O)[C@H]1CC[C@H](Nc2ccc3ncc(-c4cccc(C(F)(F)F)c4)n3n2)CC1
remaining activity (1 µM): 91.5%

CCN(CC)c1ccc(C2=NNC(=O)CC2C)cc1[N+](=O)[O-] (stereo not shown)
remaining activity (10 µM): 99%

COc1ccc(NC(=O)c2c(Nc3ccccc3)sc(C#N)c2NC(=O)CNc2ccc(Cl)cc2)cc1
remaining activity (100 µM): 16.5%

CC(C)(C)c1nc2c(s1)c1nc(N)ncc1c1ccc(NS(=O)(=O)c3c(F)cccc3F)c(F)c12
remaining activity (radiometric; 1 µM): 95%

O=C(Nc1cnn(-c2csc(C(=O)NC3COC3)c2)c1)Nc1ccccc1Cl
remaining activity (5 µM): 95.2%

Cc1[nH]c(/C=C2\C(=O)Nc3ccc(F)cc32)c(C)c1C(=O)N[C@H]1CCN(C(=O)N(C)C)C1
remaining activity (0.1 µM): 10%

COc1ccc(NC(=O)c2c(Nc3ccccc3)sc(C#N)c2NC(=O)CNc2ccc([N+](=O)[O-])cc2)cc1
remaining activity (0.1 µM): 86.1%

Cc1cnc(NC2CCOCC2)nc1-n1cnc(C(=O)NC(CN)c2cc(F)cc(Cl)c2)c1 (stereo not shown)
remaining activity (radiometric; 1 µM): 85%
